In ChEMBL document CHEMBL3627671, “Novel derivatives of nitro-substituted salicylic acids: Synthesis, antimicrobial activity and cytotoxicity” (Bioorg Med Chem, 2015):

Legend:
Type in all cases: functional
[1] = tested on: Mycobacterium tuberculosis; assay: Antimycobacterial activity against Mycobacterium tuberculosis H37Rv 331/88 after 14 days; details: H37Rv 331/88, 336 h
[2] = tested on: Mycobacterium tuberculosis; assay: Antimycobacterial activity against Mycobacterium tuberculosis H37Rv 331/88 after 21 days; details: H37Rv 331/88, 504 h
Mycobacterium avium [3] = assay: Antimycobacterial activity against Mycobacterium avium 330/80 after 14 days; details: 330/80, 336 h
Mycobacterium avium [4] = assay: Antimycobacterial activity against Mycobacterium avium 330/80 after 21 days; details: 330/80, 504 h
Mycobacterium kansasii [5] = assay: Antimycobacterial activity against Mycobacterium kansasii 235/80 after 7 days; details: 235/80, 168 h
Summary of the method: (§1)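 Šula's semisynthetic medium micromethod at 37 °C, read after 7, 14 and 21 days. The 1.0 McFarland suspension was diluted 10^-4. MIC determined. 6509/96 is a clinical isolate.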

Mycobacterium kansasii [6] = assay: Antimycobacterial activity against Mycobacterium kansasii 235/80 after 14 days; details: 235/80, 336 h; summary of the method: as §1
Mycobacterium kansasii [7] = assay: Antimycobacterial activity against Mycobacterium kansasii 235/80 after 21 days; details: 235/80, 504 h; summary of the method: as §1
Mycobacterium kansasii [8] = assay: Antimycobacterial activity against Mycobacterium kansasii 6509/96 after 7 days; details: 6509/96, 168 h; summary of the method: as §1
Mycobacterium kansasii [9] = assay: Antimycobacterial activity against Mycobacterium kansasii 6509/96 after 14 days; details: 6509/96, 336 h; summary of the method: as §1
Mycobacterium kansasii [10] = assay: Antimycobacterial activity against Mycobacterium kansasii 6509/96 after 21 days; details: 6509/96, 504 h; summary of the method: as §1
Staphylococcus aureus [11] = assay: Antibacterial activity against Staphylococcus aureus CCM 4516/08 after 24 hrs by microdilution broth method; details: CCM 4516/08, 24 h
Staphylococcus aureus [12] = assay: Antibacterial activity against Staphylococcus aureus CCM 4516/08 after 48 hrs by microdilution broth method; details: CCM 4516/08, 48 h
Staphylococcus aureus [13] = assay: Antibacterial activity against methicillin-resistant Staphylococcus aureus H 5996/08 after 24 hrs by microdilution broth method; details: H 5996/08, 24 h
Staphylococcus aureus [14] = assay: Antibacterial activity against methicillin-resistant Staphylococcus aureus H 5996/08 after 48 hrs by microdilution broth method; details: H 5996/08, 48 h
[15] = tested on: Staphylococcus epidermidis; assay: Antibacterial activity against Staphylococcus epidermidis H 6966/08 after 24 hrs by microdilution broth method; details: H 6966/08, 24 h
Summary of the method: (§2)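 Mueller-Hinton broth microdilution (modified M07-A07), pH 7.4 (±0.2). Compounds dissolved in DMSO, tested at final 500 to 0.49 µmol/L. Inoculum in sterile water matched to 0.5 McFarland. Incubated in the dark, humid atmosphere, 35 °C, read at 24 and 48 h visually and at 540 nm. MIC taken as ≥95% growth reduction (IC95) versus control.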

[16] = tested on: Staphylococcus epidermidis; assay: Antibacterial activity against Staphylococcus epidermidis H 6966/08 after 48 hrs by microdilution broth method; details: H 6966/08, 48 h; summary of the method: as §2
Enterococcus sp. [17] = assay: Antibacterial activity against Enterococcus sp. J 14365/08 after 24 hrs by microdilution broth method; details: J 14365/08, 24 h; summary of the method: as §2
Enterococcus sp. [18] = assay: Antibacterial activity against Enterococcus sp. J 14365/08 after 48 hrs by microdilution broth method; details: J 14365/08, 48 h; summary of the method: as §2
Escherichia coli [19] = assay: Antibacterial activity against Escherichia coli CCM4517 after 24 hrs by microdilution broth method; details: CCM4517, 24 h; summary of the method: as §2
Escherichia coli [20] = assay: Antibacterial activity against Escherichia coli CCM4517 after 48 hrs by microdilution broth method; details: CCM4517, 48 h; summary of the method: as §2
Klebsiella pneumoniae [21] = assay: Antibacterial activity against Klebsiella pneumoniae D 11750/08 after 24 hrs by microdilution broth method; details: D 11750/08, 24 h; summary of the method: as §2
Klebsiella pneumoniae [22] = assay: Antibacterial activity against Klebsiella pneumoniae D 11750/08 after 48 hrs by microdilution broth method; details: D 11750/08, 48 h; summary of the method: as §2
Klebsiella pneumoniae [23] = assay: Antibacterial activity against ESBL-positive Klebsiella pneumoniae J 14368/08 after 24 hrs by microdilution broth method; details: J 14368/08, 24 h; summary of the method: as §2
Klebsiella pneumoniae [24] = assay: Antibacterial activity against ESBL-positive Klebsiella pneumoniae J 14368/08 after 48 hrs by microdilution broth method; details: J 14368/08, 48 h; summary of the method: as §2
Pseudomonas aeruginosa [25] = assay: Antibacterial activity against Pseudomonas aeruginosa CCM 1961 after 24 hrs by microdilution broth method; details: CCM 1961, 24 h; summary of the method: as §2
Pseudomonas aeruginosa [26] = assay: Antibacterial activity against Pseudomonas aeruginosa CCM 1961 after 48 hrs by microdilution broth method; details: CCM 1961, 48 h; summary of the method: as §2
Candida albicans [27] = assay: Antifungal activity against Candida albicans ATCC 44859 after 24 hrs by microdilution broth method; details: ATCC 44859, 24 h
Summary of the method: (§3)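 CLSI M27-A3 broth microdilution in RPMI 1640 with glutamine, buffered to pH 7.0 with MOPS; DMSO diluent. Yeast inoculum 5 × 10^3 ± 0.2 CFU/mL. Moulds grown on Sabouraud agar 3–10 days before spore harvest, final inoculum 0.5-5 × 10^4 CFU/mL, checked in a Bürker chamber. Incubated dark, humid, 35 °C, read at 24 and 48 h visually and at 540 nm. MIC taken as ≥80% (yeasts) or ≥50% (filamentous) growth reduction versus control.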

Candida albicans [28] = assay: Antifungal activity against Candida albicans ATCC 44859 after 48 hrs by microdilution broth method; details: ATCC 44859, 48 h; summary of the method: as §3
Candida tropicalis [29] = assay: Antifungal activity against Candida tropicalis 156 after 24 hrs by microdilution broth method; details: Candida tropicalis, 156, 24 h; summary of the method: as §3
Candida tropicalis [30] = assay: Antifungal activity against Candida tropicalis 156 after 48 hrs by microdilution broth method; details: Candida tropicalis, 156, 48 h; summary of the method: as §3
Pichia kudriavzevii [31] = assay: Antifungal activity against Candida krusei E28 after 24 hrs by microdilution broth method; details: E28, 24 h; summary of the method: as §3
Pichia kudriavzevii [32] = assay: Antifungal activity against Candida krusei E28 after 48 hrs by microdilution broth method; details: E28, 48 h; summary of the method: as §3
Nakaseomyces glabratus [33] = assay: Antifungal activity against Candida glabrata 20/I after 24 hrs by microdilution broth method; summary of the method: as §3
Nakaseomyces glabratus [34] = assay: Antifungal activity against Candida glabrata 20/I after 48 hrs by microdilution broth method; summary of the method: as §3
Trichosporon asahii [35] = assay: Antifungal activity against Trichosporon asahii 1188 after 24 hrs by microdilution broth method; details: Trichosporon asahii, 1188, 24 h; summary of the method: as §3
Trichosporon asahii [36] = assay: Antifungal activity against Trichosporon asahii 1188 after 48 hrs by microdilution broth method; details: Trichosporon asahii, 1188, 48 h; summary of the method: as §3
Aspergillus fumigatus [37] = assay: Antifungal activity against Aspergillus fumigatus 231 after 24 hrs by microdilution broth method; details: Aspergillus fumigatus, 231, 24 h; summary of the method: as §3
Aspergillus fumigatus [38] = assay: Antifungal activity against Aspergillus fumigatus 231 after 48 hrs by microdilution broth method; details: Aspergillus fumigatus, 231, 48 h; summary of the method: as §3
Lichtheimia corymbifera [39] = assay: Antifungal activity against Absidia corymbifera 272 after 24 hrs by microdilution broth method; details: Lichtheimia corymbifera, 272, 24 h; summary of the method: as §3
Lichtheimia corymbifera [40] = assay: Antifungal activity against Absidia corymbifera 272 after 48 hrs by microdilution broth method; details: Lichtheimia corymbifera, 272, 48 h; summary of the method: as §3
[41] = tested on: Trichophyton mentagrophytes; assay: Antifungal activity against Trichophyton mentagrophytes 445 after 24 hrs by microdilution broth method; details: Trichophyton mentagrophytes, 445, 24 h
[42] = tested on: Trichophyton mentagrophytes; assay: Antifungal activity against Trichophyton mentagrophytes 445 after 48 hrs by microdilution broth method; details: Trichophyton mentagrophytes, 445, 48 h

Measured: MIC

O=C(Nc1cccc(F)c1)c1cc([N+](=O)[O-])ccc1O
125 µM: Mycobacterium avium [3] | Mycobacterium avium [4] | Staphylococcus aureus [11] | Staphylococcus aureus [12] | Staphylococcus aureus [13] | Staphylococcus aureus [14] | [15]
32 µM: [2] | Mycobacterium kansasii [8]
16 µM: [1] | Mycobacterium kansasii [5]
62.5 µM: Mycobacterium kansasii [6] | Mycobacterium kansasii [7] | Mycobacterium kansasii [9] | Mycobacterium kansasii [10]
250 µM: [16]
500 µM: [41] | [42]
> 500 µM: all other assays above
